The target in experiment [1] is Phosphatidylinositol 4,5-bisphosphate 3-kinase catalytic subunit alpha isoform (Homo sapiens, UniProt P42336). Description: Inhibition of PI3K expressed in Escherichia coli by microtiter plate-based fluorescence polarization assay. In a few lines:
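Fluorescence polarization assay of PI3K activity with PIP2 substrate. Reactions contained 20 mM Hepes pH 7.5, 2 mM MgCl2, 0.05% CHAPS, 0.01% βME, 20 µM PIP2 and 25 µM ATP, and ran 15–30 min at room temperature. They were stopped with buffer holding 10 nM TAMRA-labeled probe and 40 nM GST-GRP1 (E. coli-expressed detector), then incubated 1–2 h before FP readout.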
Background: Fluorescence polarisation rises when a labelled molecule tumbles more slowly, as on binding a larger partner.

Experiment [2] deals with LNCaP. Description: Growth inhibition of human LNCap cells. It counts as functional, cell-based.
For experiment [3], the target named is Serine/threonine-protein kinase mTOR (Homo sapiens, UniProt P42345). Description: Inhibition of mTOR.

Molecules are shown by their SMILES.

The results in this text go back to ChEMBL document CHEMBL1143164, “Synthesis and structure-activity relationships of ring-opened 17-hydroxywortmannins: potent phosphoinositide 3-kinase inhibitors with improved properties and anticancer efficacy” (J Med Chem, 2008).

Chain of Phosphatidylinositol 4,5-bisphosphate 3-kinase catalytic subunit alpha isoform (P42336 whole entry, canonical isoform): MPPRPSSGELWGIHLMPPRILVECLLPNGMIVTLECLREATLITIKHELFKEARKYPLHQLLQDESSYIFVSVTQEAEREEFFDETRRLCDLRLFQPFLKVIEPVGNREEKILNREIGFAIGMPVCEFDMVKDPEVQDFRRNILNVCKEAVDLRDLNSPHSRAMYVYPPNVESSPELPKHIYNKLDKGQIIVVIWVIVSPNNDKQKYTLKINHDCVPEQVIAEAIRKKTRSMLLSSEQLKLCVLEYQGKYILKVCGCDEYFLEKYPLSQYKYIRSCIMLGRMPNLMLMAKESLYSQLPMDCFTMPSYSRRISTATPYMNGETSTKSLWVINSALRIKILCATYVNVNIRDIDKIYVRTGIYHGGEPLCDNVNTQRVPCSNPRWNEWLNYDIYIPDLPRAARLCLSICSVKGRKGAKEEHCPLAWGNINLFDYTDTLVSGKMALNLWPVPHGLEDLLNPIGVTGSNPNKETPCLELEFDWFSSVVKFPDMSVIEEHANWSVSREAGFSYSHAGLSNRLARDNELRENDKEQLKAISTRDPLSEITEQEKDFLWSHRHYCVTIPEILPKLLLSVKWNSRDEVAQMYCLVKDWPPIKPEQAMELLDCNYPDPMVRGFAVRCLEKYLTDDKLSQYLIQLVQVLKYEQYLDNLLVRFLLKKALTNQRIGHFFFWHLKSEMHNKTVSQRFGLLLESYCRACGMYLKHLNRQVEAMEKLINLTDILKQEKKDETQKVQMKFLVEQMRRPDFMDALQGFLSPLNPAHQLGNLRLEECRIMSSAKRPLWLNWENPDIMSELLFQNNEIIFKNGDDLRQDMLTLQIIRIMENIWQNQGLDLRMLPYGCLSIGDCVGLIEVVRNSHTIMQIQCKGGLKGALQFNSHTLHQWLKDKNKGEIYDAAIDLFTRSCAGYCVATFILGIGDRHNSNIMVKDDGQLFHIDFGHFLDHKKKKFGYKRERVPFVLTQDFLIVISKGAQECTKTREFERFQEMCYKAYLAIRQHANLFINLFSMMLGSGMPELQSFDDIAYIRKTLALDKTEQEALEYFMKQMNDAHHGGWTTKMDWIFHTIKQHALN

`COC[C@H]1OC(=O)/C(=C/N2CCN(Cc3ccccc3)CC2)C2=C(O)C(=O)C3=C([C@H](OC(C)=O)C[C@]4(C)[C@@H](O)CC[C@@H]34)[C@]21C`: the IC50 (as a rule, the concentration needed to halve the response being measured) in experiment [1] is 87 nM; in experiment [2], 1650 nM; in experiment [3] it was 890 nM.

`COC[C@H]1OC(=O)/C(=C/N(CCN(C)C)Cc2ccccc2)C2=C(O)C(=O)C3=C([C@H](OC(C)=O)C[C@]4(C)[C@@H](O)CC[C@@H]34)[C@]21C`: the IC50 was determined as 66 nM in experiment [1], 1430 nM in experiment [2] and 5600 nM in experiment [3].

Turning to `COC[C@H]1OC(=O)/C(=C/N(C)CCN(C)C)C2=C(O)C(=O)C3=C([C@H](OC(C)=O)C[C@]4(C)[C@@H](O)CC[C@@H]34)[C@]21C`, the IC50 in experiment [1] is 8.4 nM; in experiment [2] it was 751 nM; in experiment [3], 1470 nM.

Regarding `COC[C@H]1OC(=O)/C(=C/N2CCN(C)CC2)C2=C(O)C(=O)C3=C([C@H](OC(C)=O)C[C@]4(C)[C@@H](O)CC[C@@H]34)[C@]21C`, the IC50 in experiment [1] came to 90 nM; in experiment [2], 1090 nM; in experiment [3], 829 nM.

Consider `COC[C@H]1OC(=O)/C(=C/N2CCC(=O)CC2)C2=C(O)C(=O)C3=C([C@H](OC(C)=O)C[C@]4(C)[C@@H](O)CC[C@@H]34)[C@]21C`, for which the half-maximal inhibitory concentration (IC50) in experiment [1] was 60 nM; in experiment [2] it was 699 nM; in experiment [3] it was 960 nM.

Regarding `CCN(/C=C1/C(=O)O[C@H](COC)[C@@]2(C)C1=C(O)C(=O)C1=C2[C@H](OC(C)=O)C[C@]2(C)[C@@H](O)CC[C@@H]12)CCN(C)C`, the values for the IC50 in experiment [1], in experiment [2] and in experiment [3] were 5 nM, 1020 nM and 878 nM, respectively.

For the compound `COC[C@H]1OC(=O)/C(=C/N(CCC#N)Cc2ccccc2)C2=C(O)C(=O)C3=C([C@H](OC(C)=O)C[C@]4(C)[C@@H](O)CC[C@@H]34)[C@]21C`, the IC50 in experiment [1] is 444 nM; in experiment [2] it was 144 nM; in experiment [3], over 1690 nM.

`COC[C@H]1OC(=O)/C(=C/N2CCC(N3CCCCC3)CC2)C2=C(O)C(=O)C3=C([C@H](OC(C)=O)C[C@]4(C)[C@@H](O)CC[C@@H]34)[C@]21C`: the IC50 is 63 nM in experiment [1], 1500 nM in experiment [2] and 568 nM in experiment [3].

On to `COC[C@H]1OC(=O)/C(=C/N2CCC(C(=O)O)CC2)C2=C(O)C(=O)C3=C([C@H](OC(C)=O)C[C@]4(C)[C@@H](O)CC[C@@H]34)[C@]21C`, for which the 50% inhibitory concentration (IC50) is 33 nM in experiment [1], 500 nM in experiment [2] and 822 nM in experiment [3].

On to `COC[C@H]1OC(=O)/C(=C/N(C)CCCN2CCN(c3ccc(OC)cc3)CC2)C2=C(O)C(=O)C3=C([C@H](OC(C)=O)C[C@]4(C)[C@@H](O)CC[C@@H]34)[C@]21C`, for which the half-maximal inhibitory concentration (IC50) in experiment [1] stood at 15 nM; in experiment [2], 620 nM; in experiment [3], 1350 nM.

For `CCN/C=C1/C(=O)O[C@H](COC)[C@@]2(C)C1=C(O)C(=O)C1=C2[C@H](OC(C)=O)C[C@]2(C)[C@@H](O)CC[C@@H]12`, the values for the IC50 in experiment [1], in experiment [2] and in experiment [3] were over 10000 nM, 7070 nM and over 20000 nM, respectively.

Consider `COC[C@H]1OC(=O)/C(=C/N2CCN(C3CCN(C)CC3)CC2)C2=C(O)C(=O)C3=C([C@H](OC(C)=O)C[C@]4(C)[C@@H](O)CC[C@@H]34)[C@]21C`, for which the IC50 is 91 nM in experiment [1], 782 nM in experiment [2] and 961 nM in experiment [3].

As for `COC[C@H]1OC(=O)/C(=C/N(C)C2CCN(C)C2)C2=C(O)C(=O)C3=C([C@H](OC(C)=O)C[C@]4(C)[C@@H](O)CC[C@@H]34)[C@]21C` (stereo not given in full), the 50% inhibitory concentration (IC50) in experiment [1] turned out to be 127 nM; in experiment [2] it was 1010 nM; in experiment [3], 1210 nM.

`COC[C@H]1OC(=O)/C(=C/N2CCN(C3CCCCC3)CC2)C2=C(O)C(=O)C3=C([C@H](OC(C)=O)C[C@]4(C)[C@@H](O)CC[C@@H]34)[C@]21C`: the values for the IC50 in experiment [1], in experiment [2] and in experiment [3] were 43 nM, 1470 nM and 820 nM, respectively.

For the compound `COC[C@H]1OC(=O)/C(=C/N(C)CCCC(=O)O)C2=C(O)C(=O)C3=C([C@H](OC(C)=O)C[C@]4(C)[C@@H](O)CC[C@@H]34)[C@]21C`, the half-maximal inhibitory concentration (IC50) in experiment [1] came to 193 nM; in experiment [2] it was 365 nM; in experiment [3], 12600 nM.

For `COC[C@H]1OC(=O)/C(=C/N(C)CCCN2CCOCC2)C2=C(O)C(=O)C3=C([C@H](OC(C)=O)C[C@]4(C)[C@@H](O)CC[C@@H]34)[C@]21C`, the IC50 was determined as 24 nM in experiment [1], 595 nM in experiment [2] and 2290 nM in experiment [3].

With `CCN(CC)CCN(C)/C=C1/C(=O)O[C@H](COC)[C@@]2(C)C1=C(O)C(=O)C1=C2[C@H](OC(C)=O)C[C@]2(C)[C@@H](O)CC[C@@H]12`, the IC50 in experiment [1] amounted to 50 nM; in experiment [2], 2590 nM; in experiment [3] it was 767 nM.

Regarding `COC[C@H]1OC(=O)/C(=C/N2CCC(c3ccccc3)CC2)C2=C(O)C(=O)C3=C([C@H](OC(C)=O)C[C@]4(C)[C@@H](O)CC[C@@H]34)[C@]21C`, the IC50 in experiment [1] came out at 172 nM; in experiment [2] it was 1520 nM; in experiment [3], 2450 nM.

On to `COC[C@H]1OC(=O)/C(=C/N(CCCN(C)C)CCCN(C)C)C2=C(O)C(=O)C3=C([C@H](OC(C)=O)C[C@]4(C)[C@@H](O)CC[C@@H]34)[C@]21C`, for which the figures for the IC50 in experiment [1], in experiment [2] and in experiment [3] were 22 nM, 259 nM and 3560 nM, respectively.

In the case of `COC[C@H]1OC(=O)/C(=C/N(CCCN(C)C)C(C)(C)C)C2=C(O)C(=O)C3=C([C@H](OC(C)=O)C[C@]4(C)[C@@H](O)CC[C@@H]34)[C@]21C`, the values for the IC50 in experiment [1], in experiment [2] and in experiment [3] were 9.6 nM, 919 nM and 816 nM, respectively.

For the compound `COC[C@H]1OC(=O)/C(=C/N2CCN(CCCN(C)C)CC2)C2=C(O)C(=O)C3=C([C@H](OC(C)=O)C[C@]4(C)[C@@H](O)CC[C@@H]34)[C@]21C`, the IC50 in experiment [1] turned out to be 38 nM; in experiment [2], 831 nM; in experiment [3], 249 nM.

As for `COC[C@H]1OC(=O)/C(=C/N2CCN(c3ccccc3)CC2)C2=C(O)C(=O)C3=C([C@H](OC(C)=O)C[C@]4(C)[C@@H](O)CC[C@@H]34)[C@]21C`, the results for the IC50 in experiment [1], in experiment [2] and in experiment [3] were 56 nM, 953 nM and 692 nM, respectively.

Consider `COC[C@H]1OC(=O)/C(=C/NCCCN(C)C)C2=C(O)C(=O)C3=C([C@H](OC(C)=O)C[C@]4(C)[C@@H](O)CC[C@@H]34)[C@]21C`, for which the half-inhibitory concentration (IC50) was over 10000 nM in experiment [1], 2020 nM in experiment [2] and over 20000 nM in experiment [3].

For the compound `COC[C@H]1OC(=O)/C(=C/N(C)C(C)(C)C)C2=C(O)C(=O)C3=C([C@H](OC(C)=O)C[C@]4(C)[C@@H](O)CC[C@@H]34)[C@]21C`, the concentration for half-maximal inhibition (IC50) in experiment [1] turned out to be 440 nM; in experiment [2], 189 nM; in experiment [3], 6500 nM.

Turning to `COC[C@H]1OC(=O)/C(=C/N(C)CC(=O)OC(C)(C)C)C2=C(O)C(=O)C3=C([C@H](OC(C)=O)C[C@]4(C)[C@@H](O)CC[C@@H]34)[C@]21C`, the IC50 in experiment [1] came out at 1580 nM; in experiment [2], 174 nM; in experiment [3] it was 13900 nM.

Regarding `CCN(/C=C1/C(=O)O[C@H](COC)[C@@]2(C)C1=C(O)C(=O)C1=C2[C@H](O)C[C@]2(C)[C@@H](O)CC[C@@H]12)CC`, the IC50 was 7850 nM in experiment [1], 710 nM in experiment [2] and over 20000 nM in experiment [3].

For `COC[C@H]1OC(=O)/C(=C/N2CCCC2)C2=C(O)C(=O)C3=C([C@H](OC(C)=O)C[C@]4(C)[C@@H](O)CC[C@@H]34)[C@]21C`, the half-inhibitory concentration (IC50) was 496 nM in experiment [1], 257 nM in experiment [2] and over 20000 nM in experiment [3].

Turning to `COC[C@H]1OC(=O)/C(=C/N(CCO)CCO)C2=C(O)C(=O)C3=C([C@H](OC(C)=O)C[C@]4(C)[C@@H](O)CC[C@@H]34)[C@]21C`, the IC50 in experiment [1] was 918 nM; in experiment [2] it was 131 nM; in experiment [3], over 18700 nM.

For the compound `C=CCN(/C=C1/C(=O)O[C@H](COC)[C@@]2(C)C1=C(O)C(=O)C1=C2[C@H](OC(C)=O)C[C@]2(C)C(=O)CC[C@@H]12)CC=C` [SONOLISIB], the IC50 in experiment [1] was 88 nM; in experiment [2], 573 nM; in experiment [3], 3100 nM.

Take `COC[C@H]1OC(=O)/C(=C/N(C)CCCN(C)C)C2=C(O)C(=O)C3=C([C@H](O)C[C@]4(C)[C@@H](O)CC[C@@H]34)[C@]21C`: the figures for the half-maximal inhibitory concentration (IC50) in experiment [1], in experiment [2] and in experiment [3] were 638 nM, 2340 nM and over 20000 nM, respectively.

Consider `COC[C@H]1OC(=O)/C(=C/N2CCCCC2)C2=C(O)C(=O)C3=C([C@H](OC(C)=O)C[C@]4(C)[C@@H](O)CC[C@@H]34)[C@]21C`, for which the half-maximal inhibitory concentration (IC50) in experiment [1] stood at 104 nM; in experiment [2], 1550 nM; in experiment [3] it was 1800 nM.

On to `CCN(/C=C1/C(=O)O[C@H](COC)[C@@]2(C)C1=C(O)C(=O)C1=C2[C@H](OC(C)=O)C[C@]2(C)[C@@H](O)CC[C@@H]12)CCN(CC)CC`, for which the values for the 50% inhibitory concentration (IC50) in experiment [1], in experiment [2] and in experiment [3] were 24 nM, 1310 nM and 1480 nM, respectively.

On to `CCCCN(C)/C=C1/C(=O)O[C@H](COC)[C@@]2(C)C1=C(O)C(=O)C1=C2[C@H](OC(C)=O)C[C@]2(C)[C@@H](O)CC[C@@H]12`, for which the figures for the IC50 in experiment [1], in experiment [2] and in experiment [3] were 635 nM, 203 nM and 8700 nM, respectively.

As to `COC[C@H]1OC(=O)/C(=C/N2CCC(C(=O)OC)CC2)C2=C(O)C(=O)C3=C([C@H](OC(C)=O)C[C@]4(C)[C@@H](O)CC[C@@H]34)[C@]21C`, the half-maximal inhibitory concentration (IC50) worked out at 31 nM in experiment [1], 506 nM in experiment [2] and 1690 nM in experiment [3].

Turning to `COC[C@H]1OC(=O)/C(=C/NC(C)(C)C)C2=C(O)C(=O)C3=C([C@H](OC(C)=O)C[C@]4(C)[C@@H](O)CC[C@@H]34)[C@]21C`, the figures for the IC50 in experiment [1], in experiment [2] and in experiment [3] were over 10000 nM, 40700 nM and over 20000 nM, respectively.
